Measured values from ChEMBL document CHEMBL5252518, “Correlation of in Situ Oxazolidine Formation with Highly Synergistic Cytotoxicity and DNA Cross-Linking in Cancer Cells from Combinations of Doxorubicin and Formaldehyde” (J Med Chem, 2016).
Activity calls are given as the source filed them. The calls are words filed in the database; no cut-off is given here.

What was measured:
[1] = test system: NCI/ADR-RES; assay: Cytotoxicity against doxorubicin-resistant human NCI/ADR-RES cells assessed as inhibition of cell growth incubated for 3 hrs by crystal violet staining assay; assay type: functional, cell-based
[2] = Half life of compound; assay type: physicochemical
[3] = Prodrug conversion in pig liver assessed as esterase-mediated Doxazolidine formation by measuring its half life at 1 uM by HPLC analysis; assay type: ADME, tissue-based, Sus scrofa
[4] = test system: NCI/ADR-RES; assay: Cytotoxicity against doxorubicin-resistant human NCI/ADR-RES cells assessed as inhibition of cell growth incubated for 3 hrs in presence of pig liver esterase by crystal violet staining assay; assay type: functional, cell-based
[5] = test system: NCI/ADR-RES; assay: Cytotoxicity against doxorubicin-resistant human NCI/ADR-RES cells assessed as fold change in IC50 incubated for 3 hrs in presence of pig liver esterase by crystal violet staining assay; assay type: functional
[6] = test system: NCI/ADR-RES; assay: Cytotoxicity against doxorubicin-resistant human NCI/ADR-RES cells assessed as fold change in IC50 incubated for 3 hrs in presence of pig liver esterase by crystal violet staining assay relative to Doxsaliform; assay type: functional
[7] = test system: DNA; assay: Induction of DNA interstrand cross-linking in hydrogen peroxide induced human NCI/ADR-RES cells assessed as decrease in comet tail density at 10 uM incubated for 90 mins by comet assay; assay type: functional, cell-based
[8] = test system: MIA PaCa-2; assay: Cytotoxicity against doxorubicin-sensitive human MIA PaCa-2 cells assessed as inhibition of cell growth incubated for 30 mins by crystal violet staining assay; details: MIA PaCa-2, 0.5 h
[9] = Genotoxicity in doxorubicin-sensitive human MIA PaCa-2 cells assessed as increase in tail DNA density at 10 uM incubated for 90 mins by comet assay; assay type: toxicity, cell-based; details: mia paca-2, 1.5 h
In short: (§1)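 Alkaline single-cell gel electrophoresis (comet) assay. A bulk population of cells was trypsinized, then split into treatment groups and treated in suspension for 90 min. After the drug was removed, cells were promptly embedded in agarose, lysed and electrophoresed under alkaline conditions. Gels were then stained, and the stain density in the comet tail was scored as DNA strand-break content.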

[10] = test system: DNA; assay: Induction of DNA (unknown origin) expressed in Escherichia coli DH5alpha interstrand cross-linking assessed as inhibition of NotI-induced DNA digestion at 1.5 to 8 uM incubated for 30 mins by agarose gel electrophoresis based restriction endonuclease digestion assay; assay type: functional; details: dose 1.5-8 µM
[11] = test system: NCI/ADR-RES; assay: Cytotoxicity against doxorubicin-resistant human NCI/ADR-RES cells assessed as inhibition of cell growth incubated for 90 mins by crystal violet staining assay; assay type: functional, cell-based; details: 1.5 h
[12] = Genotoxicity in doxorubicin-resistant human NCI/ADR-RES cells assessed as increase in tail DNA density at 10 uM incubated for 90 mins by comet assay; assay type: toxicity, cell-based; details: 1.5 h; in short: as §1
[13] = test system: MIA PaCa-2; assay: Cytotoxicity against doxorubicin-sensitive human MIA PaCa-2 cells assessed as inhibition of cell growth incubated for 90 mins by crystal violet staining assay; assay type: functional, cell-based; details: MIA PaCa-2, 1.5 h
[14] = Genotoxicity in doxorubicin-sensitive human MIA PaCa-2 cells assessed as increase in tail DNA density at 250 uM incubated for 90 mins by comet assay; assay type: toxicity, cell-based; details: mia paca-2, 1.5 h; in short: as §1
[15] = Genotoxicity in doxorubicin-resistant human NCI/ADR-RES cells assessed as increase in tail DNA density at 250 uM incubated for 90 mins by comet assay; assay type: toxicity, cell-based; details: 1.5 h; in short: as §1
[16] = test system: DNA; assay: Induction of DNA (unknown origin) expressed in Escherichia coli DH5alpha interstrand cross-linking assessed as inhibition of NdeI-induced DNA digestion at 1.5 to 8 uM incubated for 30 mins by agarose gel electrophoresis based restriction endonuclease digestion assay; assay type: functional; details: dose 1.5-8 µM
[17] = test system: NCI/ADR-RES; assay: Synergistic cytotoxicity against doxorubicin-resistant human NCI/ADR-RES cells assessed as fold change in IC50 incubated for 90 mins in presence of formaldehyde by crystal violet staining assay; details: 1.5 h
[18] = test system: NCI/ADR-RES; assay: Synergistic cytotoxicity against doxorubicin-resistant human NCI/ADR-RES cells assessed as fold change in IC50 incubated for 30 mins in presence of formaldehyde by crystal violet staining assay; details: 0.5 h
[19] = test system: NCI/ADR-RES; assay: Synergistic cytotoxicity against doxorubicin-resistant human NCI/ADR-RES cells assessed as fold change in IC50 incubated for 90 mins in presence of formaldehyde low concentration by crystal violet staining assay; details: 1.5 h
[20] = test system: NCI/ADR-RES; assay: Cytotoxicity against doxorubicin-resistant human NCI/ADR-RES cells assessed as inhibition of cell growth incubated for 30 mins by crystal violet staining assay; assay type: functional, cell-based; details: 0.5 h
[21] = Genotoxicity in doxorubicin-resistant human NCI/ADR-RES cells assessed as increase in DNA damage at 100 uM incubated for 90 mins by comet assay; assay type: toxicity, cell-based; details: 1.5 h
In short: (§2)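 Cells were trypsinized as one bulk population, split into treatment groups and drug-treated in suspension for 90 min. They were then promptly embedded in agarose, lysed and electrophoresed under alkaline conditions (alkaline single-cell gel electrophoresis). After staining, DNA strand breaks were scored as comet tail stain density.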

[22] = test system: MIA PaCa-2; assay: Synergistic cytotoxicity against doxorubicin-sensitive human MIA PaCa-2 cells assessed as fold change in IC50 incubated for 90 mins in presence of formaldehyde by crystal violet staining assay; assay type: functional; details: 1.5 h
[23] = Genotoxicity in doxorubicin-sensitive human MIA PaCa-2 cells assessed as increase in DNA damage at 100 uM incubated for 90 mins by comet assay; assay type: toxicity, cell-based; details: mia paca-2, 1.5 h; in short: as §2
[24] = test system: MIA PaCa-2; assay: Synergistic cytotoxicity against doxorubicin-sensitive human MIA PaCa-2 cells assessed as combination index incubated for 90 mins in presence of formaldehyde by crystal violet staining assay; assay type: functional; details: 1.5 h
[25] = test system: MIA PaCa-2; assay: Synergistic cytotoxicity against doxorubicin-sensitive human MIA PaCa-2 cells assessed as cell survival incubated for 90 mins in presence of formaldehyde by crystal violet staining assay; assay type: functional; details: 1.5 h
[26] = test system: NCI/ADR-RES; assay: Synergistic cytotoxicity against doxorubicin-resistant human NCI/ADR-RES cells assessed as combination index incubated for 90 mins in presence of formaldehyde by crystal violet staining assay; details: 1.5 h
[27] = test system: NCI/ADR-RES; assay: Induction of DNA damage in hydrogen peroxide induced human NCI/ADR-RES cells assessed as increase in comet tail density at 100 uM incubated for 90 mins by comet assay; assay type: functional, cell-based
[28] = test system: MIA PaCa-2; assay: Synergistic cytotoxicity against doxorubicin-sensitive human MIA PaCa-2 cells assessed as inhibition of cell growth incubated for 90 mins in presence of formaldehyde by crystal violet staining assay; assay type: functional, cell-based; details: MIA PaCa-2, 1.5 h
[29] = test system: MIA PaCa-2; assay: Synergistic cytotoxicity against doxorubicin-sensitive human MIA PaCa-2 cells assessed as inhibition of cell growth incubated for 90 mins in presence of epirubicin by crystal violet staining assay; details: MIA PaCa-2, 1.5 h

| Compound | IC50 [1] [nM] | IC50 [8] [nM] | Activity [10] | IC50 ([11]; read-out: IC50) [nM] | IC50 ([11]; read-out: pIC50 (converted)) [nM] | IC50 ([13]; read-out: IC50) [nM] | IC50 ([13]; read-out: pIC50 (converted)) [nM] | Activity [16] | IC50 [20] [nM] | Activity [21] | Activity [23] | Activity [27] | further results |
| --- | --- | --- | --- | --- | --- | --- | --- | --- | --- | --- | --- | --- | --- |
| COc1cccc2c1C(=O)c1c(O)c3c(c(O)c1C2=O)C[C@@](O)(C(=O)CO)C[C@@H]3O[C@H]1C[C@H](NCNC(=O)c2ccccc2O)[C@H](O)[C@H](C)O1 | 800000 | – | – | – | – | – | – | – | – | – | – | – | half-life [2]: 57 min |
| CCCCCOC(=O)Nc1ccc(COC(=O)N2CO[C@@H]3[C@H](C)O[C@@H](O[C@H]4C[C@](O)(C(=O)CO)Cc5c(O)c6c(c(O)c54)C(=O)c4c(OC)cccc4C6=O)C[C@@H]32)cc1 | 2000 | – | – | – | – | – | – | – | – | – | – | – | t1/2 [3]: 24 min; IC50 [4]: 3 nM; fold change (FC) [5]: 30; fold change (FC) [6]: 25 |
| COc1cccc2c1C(=O)c1c(O)c3c(c(O)c1C2=O)C[C@@](O)(C(=O)CO)C[C@@H]3O[C@H]1C[C@@H]2NCO[C@@H]2[C@H](C)O1 [DOXAZOLIDINE] | – | 51000 | Active | 48 | 50.1 | 22 | 20 | Active | – | – | – | – | Activity [7]: Active; Activity [9]: Non-Toxic; Activity [12]: Non-Toxic; Activity [14]: Non-Toxic; Activity [15]: Non-Toxic |
| COc1cccc2c1C(=O)c1c(O)c3c(c(O)c1C2=O)C[C@@](O)(C(=O)CO)C[C@@H]3O[C@H]1C[C@H](N)[C@H](O)[C@H](C)O1 [DOXORUBICIN] | – | 4000 | Active | 620 | 617 | 66000 | 63100 | Active | 220000 | Toxic | Toxic | Active | fold change (FC) [17]: 55; fold change (FC) [18]: 9; fold change (FC) [19]: 2.5; fold change (FC) [22]: 3.5; CI [24]: 0.4; Activity [25]: 75%; CI [26]: 0.02 |
| COc1cccc2c1C(=O)c1c(O)c3c(c(O)c1C2=O)C[C@@](O)(C(=O)CO)C[C@@H]3O[C@H]1C[C@H](N)[C@@H](O)[C@H](C)O1 [EPIRUBICIN] | – | – | – | 630 | 631 | > 100000 | – | – | – | Toxic | Toxic | Active | IC50 [28]: 500 nM |
| C=O [FORMALDEHYDE] | – | – | – | 530000 | 501000 | 610000 | 631000 | – | 600000 | – | – | – | IC50 [29]: 500 nM |
